Measured values taken from ChEMBL document CHEMBL3861956, “Lignans from the Australian Endemic Plant Austrobaileya scandens” (J Nat Prod, 2016).
Blank lines part the entries; values can stand above or below the compound they belong to.

Key:
[1] = Antiproliferative activity against human PC3 cells after 72 hrs by Alamar Blue assay; conditions: PC-3, 72 h
[2] = Antiproliferative activity against human PC3 cells at 10 uM after 72 hrs by Alamar Blue assay relative to control; conditions: PC-3, 72 h
[3] = system: PC-3; experiment: Induction of apoptosis in human PC3 cells assessed as appearance of aggregated mitochondrial texture after 72 hrs by Hoechst 33342/mitotracker deep red/cellmask plasma membrane probe-based fluorescence microscopy; format: functional, cell-based
In short: (§1)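 PC3 cells seeded at 2000/well onto compound, grown 72 h at 37 °C, 5% CO2. Stained 30 min at 37 °C with Hoechst 33342 (1/1000), 1 μM MitoTracker Deep Red and CellMask plasma membrane (1/1000), then PBS wash. Automated wide-field imaging at 20×, 25 fields/well. Nuclei segmented by Hoechst, cytoplasm by CellMask, border cells excluded. Results normalized to DMSO; at least two experiments.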

[4] = Cell cycle arrest in human PC3 cells assessed as accumulation at G0/G1 phase at 1 uM after 24 hrs by propidium iodide staining-based flow cytometric method (reference value: 75.3 +/- 1.8%); format: functional; conditions: PC-3
In short: (§2)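 PC3 cells exposed 24 h to 0 (DMSO only), 0.1, 0.3 or 1 μM. Cells collected, washed in ice-cold PBS, fixed in 70% EtOH at −20 °C for 16 h. Stained 20 min at room temperature with 0.1% Triton X-100, 0.2 mg RNaseA and 2 μL PI (1 mg/mL) in 1 mL, then flow cytometry. Phase distribution fitted by ModFit.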

[5] = Cell cycle arrest in human PC3 cells assessed as accumulation at S phase at 1 uM after 24 hrs by propidium iodide staining-based flow cytometric method (reference value: 15.8 +/- 0.3%); format: functional; conditions: PC-3
In short: as §2

[6] = system: PC-3; experiment: Induction of apoptosis in human PC3 cells assessed as increase in cell area after 72 hrs by Hoechst 33342/mitotracker deep red/cellmask plasma membrane probe-based fluorescence microscopy; format: functional
In short: as §1

[7] = system: PC-3; experiment: Induction of apoptosis in human PC3 cells assessed as chromatin condensation after 72 hrs by Hoechst 33342/mitotracker deep red/cellmask plasma membrane probe-based fluorescence microscopy; format: functional, cell-based
In short: as §1

[8] = Cell cycle arrest in human PC3 cells assessed as accumulation at S phase at 0.1 uM after 24 hrs by propidium iodide staining-based flow cytometric method (reference value: 15.8 +/- 0.3%); format: functional; conditions: PC-3
In short: as §2

[9] = Cell cycle arrest in human PC3 cells assessed as accumulation at G2/M phase at 0.3 uM after 24 hrs by propidium iodide staining-based flow cytometric method (reference value: 8.9 +/- 1.5%); format: functional; conditions: PC-3
In short: as §2

[10] = Cell cycle arrest in human PC3 cells assessed as accumulation at G2/M phase at 0.1 uM after 24 hrs by propidium iodide staining-based flow cytometric method (reference value: 8.9 +/- 1.5%); format: functional; conditions: PC-3
In short: as §2

[11] = Cell cycle arrest in human PC3 cells assessed as accumulation at G0/G1 phase at 0.3 uM after 24 hrs by propidium iodide staining-based flow cytometric method (reference value: 75.3 +/- 1.8%); format: functional; conditions: PC-3
In short: as §2

[12] = Cell cycle arrest in human PC3 cells assessed as accumulation at G2/M phase at 1 uM after 24 hrs by propidium iodide staining-based flow cytometric method (reference value: 8.9 +/- 1.5%); format: functional; conditions: PC-3
In short: as §2

[13] = system: PC-3; experiment: Induction of apoptosis in human PC3 cells assessed as increase in nuclear intensity after 72 hrs by Hoechst 33342/mitotracker deep red/cellmask plasma membrane probe-based fluorescence microscopy; format: functional, cell-based
In short: as §1

[14] = Cell cycle arrest in human PC3 cells assessed as accumulation at S phase at 0.3 uM after 24 hrs by propidium iodide staining-based flow cytometric method (reference value: 15.8 +/- 0.3%); format: functional; conditions: PC-3
In short: as §2

[15] = system: PC-3; experiment: Induction of apoptosis in human PC3 cells assessed as appearance of rounded cells after 72 hrs by Hoechst 33342/mitotracker deep red/cellmask plasma membrane probe-based fluorescence microscopy; format: functional, cell-based
In short: as §1

[16] = Cell cycle arrest in human PC3 cells assessed as accumulation at G0/G1 phase at 0.1 uM after 24 hrs by propidium iodide staining-based flow cytometric method (reference value: 75.3 +/- 1.8%); format: functional; conditions: PC-3
In short: as §2

[17] = system: PC-3; experiment: Induction of apoptosis in human PC3 cells assessed as increase in cell size after 72 hrs by Hoechst 33342/mitotracker deep red/cellmask plasma membrane probe-based fluorescence microscopy; format: functional
In short: as §1

[18] = system: PC-3; experiment: Induction of apoptosis in human PC3 cells assessed as increase in mitochondrial area after 72 hrs by Hoechst 33342/mitotracker deep red/cellmask plasma membrane probe-based fluorescence microscopy; format: functional, cell-based
In short: as §1

[19] = system: PC-3; experiment: Induction of apoptosis in human PC3 cells assessed as increase in mitochondrial intensity after 72 hrs by Hoechst 33342/mitotracker deep red/cellmask plasma membrane probe-based fluorescence microscopy; format: functional, cell-based
In short: as §1

SMILES: CC(=O)O[C@H]1C(=O)[C@@]2(C)[C@H]([C@H](OC(=O)c3ccccc3)[C@]3(O)C[C@H](OC(=O)[C@H](O)[C@@H](NC(=O)c4ccccc4)c4ccccc4)C(C)=C1C3(C)C)[C@]1(OC(C)=O)CO[C@@H]1C[C@@H]2O [PACLITAXEL]
IC50 [1]: 0.002 µM

SMILES: COc1cc([C@@H]2c3cc4c(cc3C[C@H]3COC(=O)[C@@H]32)OCO4)cc(OC)c1OC [DESOXYPODOPHYLLOTOXIN]
IC50 [1]: 0.018 µM

SMILES: COc1cc([C@@H]2c3cc4c(c(OC)c3C[C@H]3COC(=O)[C@@H]32)OCO4)cc(OC)c1OC
IC50 [1]: 0.016 µM

SMILES: COc1cc(C(c2ccc(O)c(OC)c2)[C@@H](C)[C@H](C)CO)ccc1O
IC50 [1]: 6.36 µM

SMILES: C[C@H](Cc1ccc2c(c1)OCO2)[C@H](C)Cc1ccc2c(c1)OCO2
inhibition at 10 µM [2]: 27%

SMILES: C[C@H]1[C@H](C)C(=O)O[C@@H]1c1ccc2c(c1)OCO2
inhibition at 10 µM [2]: 15%

The next lines start with results.

IC50 [1]: 0.823 µM
SMILES: COc1cc([C@@H]2c3cc4c(cc3C[C@@H](C)[C@@H]2C)OCO4)cc(OC)c1OC

IC50 [1]: 0.047 µM
SMILES: COc1cc([C@@H]2c3cc4c(c(OC)c3C[C@H]3COC(=O)[C@@H]32)OCO4)cc2c1OCO2

IC50 [1]: 5.11 µM
SMILES: COc1cc([C@@H]2O[C@H](c3ccc4c(c3)OCO4)[C@@H](C)[C@@H]2C)ccc1O

IC50 [1]: 0.05 µM
SMILES: COc1cc([C@@H]2c3cc4c(cc3C[C@H]3COC(=O)[C@@H]32)OCO4)cc2c1OCO2 [AUSTROBAILIGNAN 1]

IC50 [1]: 2.06 µM
SMILES: COc1cc([C@@H]2c3cc4c(cc3C[C@@H](C)[C@@H]2C)OCO4)cc2c1OCO2

IC50 [1]: 1.91 µM
SMILES: COc1cc(C(=O)O[C@@H](c2ccc3c(c2)OCO3)[C@H](C)C(C)=O)ccc1O
Activity [3]: Dose-dependent effect
Activity [4]: 61.1%
Activity [5]: 35.1%
Activity [6]: Dose-dependent effect
Activity [7]: Dose-dependent effect
Activity [8]: 27.5%
Activity [9]: 4.4%
Activity [10]: 9.9%
Activity [11]: 63.4%
Activity [12]: 3.8%
Activity [13]: Dose-dependent effect
Activity [14]: 32.2%
Activity [15]: Dose-dependent effect
Activity [16]: 62.6%
Activity [17]: Dose-dependent effect
Activity [18]: Dose-dependent effect
Activity [19]: Dose-dependent effect

IC50 [1]: 1.63 µM
SMILES: COc1cc([C@@H]2c3cc4c(cc3C[C@@H](C)[C@@H]2C(=O)O)OCO4)cc2c1OCO2
